Substitutions are numbered along the chain they refer to.
Experiments:
Details in all cases: stereoisomer not certain
OR52I1 (Homo sapiens) = target: T1, OR52I1 (Homo sapiens) (UniProt Q8NGK6)
T1 sequence (whole entry): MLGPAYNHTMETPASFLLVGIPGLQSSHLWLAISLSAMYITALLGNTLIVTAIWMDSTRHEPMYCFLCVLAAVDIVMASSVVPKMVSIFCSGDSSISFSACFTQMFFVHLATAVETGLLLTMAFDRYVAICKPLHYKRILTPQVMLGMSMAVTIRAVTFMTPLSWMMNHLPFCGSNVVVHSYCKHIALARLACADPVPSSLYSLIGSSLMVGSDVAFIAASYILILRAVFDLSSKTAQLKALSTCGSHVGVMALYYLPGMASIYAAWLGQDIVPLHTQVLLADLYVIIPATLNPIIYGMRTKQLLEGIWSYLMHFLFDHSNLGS
Method in brief: (§1)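 Each receptor–molecule pair is labelled responsive or non-responsive (inactive) according to whether the original authors judged the measured signal statistically different from baseline. The data were taken from the main text and supplementary material of published papers and checked for typos and inconsistencies. Assay methods differed by source, with transient luciferase assays in mammalian cell lines being common.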

OR52I2 (Homo sapiens) = target: T2, OR52I2 (Homo sapiens) (UniProt Q8NH67)
T2 sequence (whole entry): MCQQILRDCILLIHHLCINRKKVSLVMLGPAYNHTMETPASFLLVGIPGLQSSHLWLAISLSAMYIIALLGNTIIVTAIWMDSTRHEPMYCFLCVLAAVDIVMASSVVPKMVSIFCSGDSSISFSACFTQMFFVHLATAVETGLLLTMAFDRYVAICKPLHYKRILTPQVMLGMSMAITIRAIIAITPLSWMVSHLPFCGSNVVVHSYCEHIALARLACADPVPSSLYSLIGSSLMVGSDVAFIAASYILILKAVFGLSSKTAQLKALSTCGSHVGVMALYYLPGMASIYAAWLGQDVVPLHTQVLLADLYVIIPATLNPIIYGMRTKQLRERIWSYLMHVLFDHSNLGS
Method in brief: as §1

OR52J3 (Homo sapiens) = OR52J3 (Homo sapiens) (UniProt Q8NH60)
OR52J3 (Homo sapiens), sequence (Q8NH60 whole entry): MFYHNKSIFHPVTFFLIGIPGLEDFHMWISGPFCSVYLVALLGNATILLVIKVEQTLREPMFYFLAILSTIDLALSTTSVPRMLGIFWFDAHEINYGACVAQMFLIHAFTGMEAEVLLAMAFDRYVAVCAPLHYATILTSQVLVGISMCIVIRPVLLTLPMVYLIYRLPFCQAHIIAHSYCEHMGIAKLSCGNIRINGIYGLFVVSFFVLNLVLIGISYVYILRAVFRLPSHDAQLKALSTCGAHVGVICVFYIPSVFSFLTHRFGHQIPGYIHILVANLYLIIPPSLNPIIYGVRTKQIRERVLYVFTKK
Method in brief: as §1

OR52K1 (Homo sapiens) = target: T3, OR52K1 (Homo sapiens) (UniProt Q8NGK4)
T3 sequence (whole entry): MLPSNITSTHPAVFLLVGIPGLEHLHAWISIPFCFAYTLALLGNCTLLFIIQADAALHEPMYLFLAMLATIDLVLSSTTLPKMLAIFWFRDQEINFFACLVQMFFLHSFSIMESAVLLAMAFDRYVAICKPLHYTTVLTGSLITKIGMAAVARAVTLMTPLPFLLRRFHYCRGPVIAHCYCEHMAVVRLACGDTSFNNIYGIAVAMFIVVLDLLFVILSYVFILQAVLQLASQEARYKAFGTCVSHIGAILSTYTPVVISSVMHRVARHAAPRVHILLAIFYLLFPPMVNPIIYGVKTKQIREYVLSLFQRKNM
Method in brief: as §1

OR52K2 (Homo sapiens) = target: T4, OR52K2 (Homo sapiens) (UniProt Q8NGK3)
T4 sequence (whole entry): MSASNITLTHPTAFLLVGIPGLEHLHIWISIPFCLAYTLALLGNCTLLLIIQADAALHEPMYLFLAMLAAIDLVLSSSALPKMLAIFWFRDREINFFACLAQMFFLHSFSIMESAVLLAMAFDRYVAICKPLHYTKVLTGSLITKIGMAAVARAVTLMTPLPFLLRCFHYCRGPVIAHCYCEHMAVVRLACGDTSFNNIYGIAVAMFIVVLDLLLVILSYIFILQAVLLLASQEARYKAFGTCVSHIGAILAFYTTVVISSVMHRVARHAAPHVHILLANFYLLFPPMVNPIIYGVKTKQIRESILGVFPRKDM
Method in brief: as §1

OR52L1 (Homo sapiens) [1] = target: T5, OR52L1 (Homo sapiens) (UniProt Q8NGH7)
T5 sequence (whole entry): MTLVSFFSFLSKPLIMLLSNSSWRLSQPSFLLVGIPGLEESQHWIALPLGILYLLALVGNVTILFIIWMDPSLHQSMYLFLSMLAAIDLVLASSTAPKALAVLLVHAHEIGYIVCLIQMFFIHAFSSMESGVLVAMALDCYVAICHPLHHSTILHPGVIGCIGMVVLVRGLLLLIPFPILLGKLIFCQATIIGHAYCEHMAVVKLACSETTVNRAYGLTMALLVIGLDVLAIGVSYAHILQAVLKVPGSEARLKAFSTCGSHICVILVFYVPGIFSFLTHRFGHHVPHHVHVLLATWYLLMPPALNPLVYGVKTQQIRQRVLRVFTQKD
Method in brief: as §1

OR52M1 (Homo sapiens) = target: T6, OR52M1 (Homo sapiens) (UniProt Q8NGK5)
T6 sequence (whole entry): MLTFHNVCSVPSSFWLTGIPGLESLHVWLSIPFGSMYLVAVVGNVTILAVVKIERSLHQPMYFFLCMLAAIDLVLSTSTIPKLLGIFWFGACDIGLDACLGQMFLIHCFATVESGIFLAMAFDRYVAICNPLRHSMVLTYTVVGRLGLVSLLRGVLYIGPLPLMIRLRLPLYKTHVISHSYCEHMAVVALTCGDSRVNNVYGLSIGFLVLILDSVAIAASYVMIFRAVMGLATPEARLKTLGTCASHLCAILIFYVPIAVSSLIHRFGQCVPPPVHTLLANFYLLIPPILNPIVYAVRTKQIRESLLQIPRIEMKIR
Method in brief: as §1

OR52N1 (Homo sapiens) = target: T7, OR52N1 (Homo sapiens) (UniProt Q8NH53)
T7 sequence (whole entry): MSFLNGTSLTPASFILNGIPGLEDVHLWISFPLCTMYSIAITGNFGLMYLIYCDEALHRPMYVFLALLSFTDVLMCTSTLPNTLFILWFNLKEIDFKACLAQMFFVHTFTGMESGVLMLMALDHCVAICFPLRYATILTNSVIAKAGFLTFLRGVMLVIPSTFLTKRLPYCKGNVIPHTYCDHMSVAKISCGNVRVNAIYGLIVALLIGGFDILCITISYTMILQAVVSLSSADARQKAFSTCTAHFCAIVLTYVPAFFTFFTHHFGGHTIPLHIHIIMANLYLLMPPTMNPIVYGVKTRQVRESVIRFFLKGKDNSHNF
Method in brief: as §1

OR52N2 (Homo sapiens) = target: T8, OR52N2 (Homo sapiens) (UniProt Q8NGI0)
T8 sequence (whole entry): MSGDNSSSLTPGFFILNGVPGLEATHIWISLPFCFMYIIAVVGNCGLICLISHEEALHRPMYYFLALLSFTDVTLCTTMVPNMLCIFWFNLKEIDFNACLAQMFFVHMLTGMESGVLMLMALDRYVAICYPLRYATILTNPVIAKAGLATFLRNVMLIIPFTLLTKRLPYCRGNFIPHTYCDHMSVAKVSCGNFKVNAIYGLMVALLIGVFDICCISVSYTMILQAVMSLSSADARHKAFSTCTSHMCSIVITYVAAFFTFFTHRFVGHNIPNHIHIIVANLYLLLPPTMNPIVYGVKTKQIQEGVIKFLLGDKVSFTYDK
Method in brief: as §1

OR52N4 (Homo sapiens) = target: T9, OR52N4 (Homo sapiens) (UniProt Q8NGI2)
T9 sequence (whole entry): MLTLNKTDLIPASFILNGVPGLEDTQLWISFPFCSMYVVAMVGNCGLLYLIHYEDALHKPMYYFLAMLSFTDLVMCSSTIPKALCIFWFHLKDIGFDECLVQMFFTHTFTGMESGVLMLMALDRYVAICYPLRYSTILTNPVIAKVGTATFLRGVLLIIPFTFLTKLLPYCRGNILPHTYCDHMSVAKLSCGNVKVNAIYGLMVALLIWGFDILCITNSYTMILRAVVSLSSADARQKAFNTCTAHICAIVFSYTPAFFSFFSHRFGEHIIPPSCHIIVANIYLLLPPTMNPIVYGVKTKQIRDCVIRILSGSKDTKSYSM
Method in brief: as §1

OR52N5 (Homo sapiens) = target: T10, OR52N5 (Homo sapiens) (UniProt Q8NH56)
T10 sequence (whole entry): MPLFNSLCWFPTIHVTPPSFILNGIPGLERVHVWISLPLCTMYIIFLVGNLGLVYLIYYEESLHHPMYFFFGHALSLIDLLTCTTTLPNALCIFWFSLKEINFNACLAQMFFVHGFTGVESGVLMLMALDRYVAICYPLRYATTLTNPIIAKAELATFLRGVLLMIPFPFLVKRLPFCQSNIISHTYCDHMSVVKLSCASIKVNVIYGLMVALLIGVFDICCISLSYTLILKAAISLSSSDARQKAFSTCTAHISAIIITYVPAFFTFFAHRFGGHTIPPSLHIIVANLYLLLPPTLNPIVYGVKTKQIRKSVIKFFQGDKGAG
Method in brief: as §1

OR52R1 (Homo sapiens) = target: T11, OR52R1 (Homo sapiens) (UniProt Q8NGF1)
T11 sequence (whole entry): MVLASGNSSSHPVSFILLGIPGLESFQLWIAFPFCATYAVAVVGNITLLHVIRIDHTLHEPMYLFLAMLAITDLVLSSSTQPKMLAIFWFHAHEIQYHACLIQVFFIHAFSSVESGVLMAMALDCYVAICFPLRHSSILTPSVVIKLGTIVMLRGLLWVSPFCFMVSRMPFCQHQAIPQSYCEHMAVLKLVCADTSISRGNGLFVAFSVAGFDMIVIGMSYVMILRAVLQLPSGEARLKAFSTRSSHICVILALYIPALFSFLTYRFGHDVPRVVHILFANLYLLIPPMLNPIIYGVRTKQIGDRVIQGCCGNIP
Method in brief: as §1

OR52W1 (Homo sapiens) = target: T12, OR52W1 (Homo sapiens) (UniProt Q6IF63)
T12 sequence (whole entry): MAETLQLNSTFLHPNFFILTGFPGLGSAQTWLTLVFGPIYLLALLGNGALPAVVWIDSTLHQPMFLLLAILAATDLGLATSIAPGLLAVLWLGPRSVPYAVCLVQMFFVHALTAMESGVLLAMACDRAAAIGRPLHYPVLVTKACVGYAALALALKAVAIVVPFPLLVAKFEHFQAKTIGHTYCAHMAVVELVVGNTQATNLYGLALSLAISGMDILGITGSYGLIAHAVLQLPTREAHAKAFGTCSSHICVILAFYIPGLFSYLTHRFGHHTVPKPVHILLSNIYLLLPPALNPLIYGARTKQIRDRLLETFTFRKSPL
Method in brief: as §1

OR56A1 (Homo sapiens) = target: T13, OR56A1 (Homo sapiens) (UniProt Q8NGH5)
T13 sequence (whole entry): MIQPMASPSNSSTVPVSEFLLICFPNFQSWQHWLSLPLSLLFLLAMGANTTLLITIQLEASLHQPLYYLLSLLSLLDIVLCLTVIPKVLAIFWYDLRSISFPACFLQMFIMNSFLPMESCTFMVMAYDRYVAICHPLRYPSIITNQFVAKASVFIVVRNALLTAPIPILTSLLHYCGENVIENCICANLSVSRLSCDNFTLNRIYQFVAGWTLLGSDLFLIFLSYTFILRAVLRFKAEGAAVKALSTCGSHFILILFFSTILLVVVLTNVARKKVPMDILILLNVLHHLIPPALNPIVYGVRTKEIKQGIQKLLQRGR
Method in brief: as §1

OR56A3 (Homo sapiens) = target: T14, OR56A3 (Homo sapiens) (UniProt Q8NH54)
T14 sequence (whole entry): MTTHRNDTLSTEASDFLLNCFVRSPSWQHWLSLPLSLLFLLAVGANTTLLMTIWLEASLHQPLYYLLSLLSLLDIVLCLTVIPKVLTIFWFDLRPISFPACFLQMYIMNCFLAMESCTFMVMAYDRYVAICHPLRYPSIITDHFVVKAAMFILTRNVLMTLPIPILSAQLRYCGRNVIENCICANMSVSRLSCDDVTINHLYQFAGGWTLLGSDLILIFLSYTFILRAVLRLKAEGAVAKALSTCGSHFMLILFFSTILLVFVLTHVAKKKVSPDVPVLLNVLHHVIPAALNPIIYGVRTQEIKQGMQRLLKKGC
Method in brief: as §1

OR56A4 (Homo sapiens) = target: T15, OR56A4 (Homo sapiens) (UniProt Q8NGH8)
T15 sequence (whole entry): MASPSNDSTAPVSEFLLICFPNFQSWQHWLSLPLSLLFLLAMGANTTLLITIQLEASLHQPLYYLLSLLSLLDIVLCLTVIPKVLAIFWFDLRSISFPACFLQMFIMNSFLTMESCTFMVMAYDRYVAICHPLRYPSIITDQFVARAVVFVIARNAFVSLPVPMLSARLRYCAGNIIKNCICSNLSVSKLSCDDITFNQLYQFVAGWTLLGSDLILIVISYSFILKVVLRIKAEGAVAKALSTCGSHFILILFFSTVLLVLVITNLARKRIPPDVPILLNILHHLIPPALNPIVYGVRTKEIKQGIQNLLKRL
Method in brief: as §1

OR56A5 (Homo sapiens) = target: T16, OR56A5 (Homo sapiens) (UniProt P0C7T3)
T16 sequence (whole entry): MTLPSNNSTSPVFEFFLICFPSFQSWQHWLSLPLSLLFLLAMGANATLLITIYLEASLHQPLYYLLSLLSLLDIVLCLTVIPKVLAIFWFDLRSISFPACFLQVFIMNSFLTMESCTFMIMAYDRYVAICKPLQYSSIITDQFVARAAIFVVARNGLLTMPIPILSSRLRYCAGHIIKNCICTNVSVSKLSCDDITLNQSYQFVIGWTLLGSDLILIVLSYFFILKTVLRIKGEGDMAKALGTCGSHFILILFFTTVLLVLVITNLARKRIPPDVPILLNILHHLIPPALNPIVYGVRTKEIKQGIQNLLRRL
Method in brief: as §1

OR56B1 (Homo sapiens) = target: T17, OR56B1 (Homo sapiens) (UniProt Q8NGI3)
T17 sequence (whole entry): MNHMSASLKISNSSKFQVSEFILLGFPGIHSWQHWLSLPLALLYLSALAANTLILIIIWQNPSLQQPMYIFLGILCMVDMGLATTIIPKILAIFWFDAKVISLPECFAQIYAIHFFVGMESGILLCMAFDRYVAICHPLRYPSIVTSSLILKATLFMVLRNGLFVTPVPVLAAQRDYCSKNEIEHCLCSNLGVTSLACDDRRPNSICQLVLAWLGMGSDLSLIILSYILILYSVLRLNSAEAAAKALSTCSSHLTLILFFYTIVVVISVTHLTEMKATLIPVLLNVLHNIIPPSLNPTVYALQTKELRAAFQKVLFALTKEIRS
Method in brief: as §1

OR52L1 (Homo sapiens) [2] = target: T18, OR52L1 (Homo sapiens) (UniProt Q8NGH7); remark: listed apart in the source
T18 sequence (whole entry): T5 sequence (whole entry) with C140R, C161R, K183T, W297R
Method in brief: as §1

Measured: odorant receptor agonist call

CCCCCC(S)C(C)CO (stereo not given)
not listed: OR52L1 (Homo sapiens) [2]
inactive: all other assays above

CCC1OC(=O)C(O)=C1C (stereo not given)
not listed: OR52L1 (Homo sapiens) [1] | OR56A4 (Homo sapiens)
inactive: all other assays above
